Screening results as filed in PubChem BioAssay.
The sample as a whole holds a higher share of hits than the screen did.
A1 inh = inhibitors of the anti-apoptotic protein A1, read as caspase activation. MEF A1-2A-BIM cells, Caspase-Glo 3/7 luminescence, 3 h; percent of clofoctol response, vehicle zero. actives 0.066% (n = 330,000). caspase activation, % (no concentration beside the values);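 active = over half of replicate activation scores above 10%, or exactly half above 10 with the replicate mean above 10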
CHOP UPR activ = activators of apoptotic arm of unfolded protein response (CHOP). activation, % at 10 µM. actives 0.34% (n = 330,000). CHO-CHOP luciferase reporter, UPR activation, luminescence; percent of tunicamycin response over DMSO baseline;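 active = at 10 µM dose, activation of 40% or more, normalized to positive control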;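 note: 100% = tunicamycin at 10 µg/mL and 0% = DMSO alone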
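Evaluation: % reporter activation, DMSO baseline versus tunicamycin full activation; System: CHO-CHOP luciferase reporter cell line; Input: 500 cells/well; Incubation: 6 h compound treatment, 37 °C; Measured by: Steady-Glo luciferase luminescence; Dosing: one dose, 10 µM in 0.5% DMSO; Buffer or medium: F12 medium, 10% FBS; Benchmarks: positive tunicamycin 10 µg/mL, negative DMSO alone.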
CHOP inhibitor = CHOP inhibition in unfolded protein response | AID 2732 | CHO-K1 CHOP-promoter luciferase, tunicamycin-induced, 15-18 h | inhibition, % at 10 µM | actives 3.8% (n = 220,000);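 active = compounds that reduced the stress-induced luciferase reporter signal by more than about 70% of percent inhibition, limit read from the data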;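 note: 0% = tunicamycin plus vehicle and 100% = wells without tunicamycin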
UPR XBP1 act = activators of adaptive arm of unfolded protein response (XBP1); CHO-XBP1 luciferase reporter, IRE1-XBP1 UPR activation, luminescence; percent of tunicamycin response, DMSO as zero; AID 463104; actives 0.33% (n = 330,000); activation, % at 20 µM;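 active = versus positive control, 20 µM dose yields 30% or more activation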;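 note: 100% = tunicamycin at 10 µg/mL and 0% = DMSO only wells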
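Material: CHO-XBP1 cells stably carrying IRE1-XBP1-driven luciferase reporter / Amount: 1000 cells per well / Compound: 20 µM, 1% DMSO / Times: 6 h treatment, 37 °C / Detection: luciferase luminescence / Measure: % activation of reporter signal versus tunicamycin and DMSO controls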
An asterisk follows results filed as active; / = no result shown.

SMILES	A1 inh	CHOP UPR activ	CHOP inhibitor	UPR XBP1 act
O=C(CS(=O)CC(=O)N(c1ccccc1)C(C(=O)NC1CCCCC1)c1ccco1)Nc1ccc(F)cc1 (stereo not drawn)	-0.8	0.3	29.9	0.8
Cc1ccc2c(c1)sc1nc(=O)n(-c3ccc(Cl)c(Cl)c3)c(=O)n12	0.4	28.9	18.6	8.3
COc1cccc(N(C(=O)Cn2nnc(-c3ccc(Cl)cc3)n2)C(C(=O)NCC2CCCO2)c2ccc(C)cc2)c1 (stereo not drawn)	-0.4	1.4	80.4*	3.9
COc1ccccc1C(=O)Nc1ccc(N2CCN(C(C)=O)CC2)cc1	0.2	1.0	77.3*	3.1
Cc1nn(CC(O)COc2ccc3c(c2)CCC3)c(C)c1Br (stereo not drawn)	0.3	6.9	82.0*	-2.5
O=S(=O)(Nc1ccc(Oc2ncccn2)c(Cl)c1)c1ccc(Cl)cc1	-1.2	0.4	9.1	-3.5
COCCSc1ccccc1C(=O)Nc1ccc([N+](=O)[O-])cc1OC	-0.1	0.5	3.8	-6.5
CCN1C(=O)C(CC(=O)Nc2ccc(Br)cc2)N(CCCc2ccccc2)C1=S (stereo not drawn)	0.2	-0.2	89.3*	3.6
CC(=O)Nc1nc2cc([N+](=O)[O-])ccc2s1	0.0	0.7	/	-0.3
O=C(C[C@@H]1C/C=C\C[C@H](NC(=O)OCC2c3ccccc3-c3ccccc32)C(=O)O[C@H](c2ccccc2)CNC1=O)NCCO	-3.6	0.6	/	-2.1
Cc1ccc(-n2ncc3c(N4CCCC4)ncnc32)c(C)c1	0.0	4.0	-23.1	-1.7
CC1CCN(c2ccc3nnc(CCC(=O)Nc4cc(F)ccc4F)n3n2)CC1	2.1	-0.9	/	-4.5
CC(C)CC(=O)NC(=S)Nc1ccc(N2CCN(C(=O)c3cccs3)CC2)cc1	0.2	10.9	76.5*	-5.3
Cc1ccc2nc(-c3ccc(NS(=O)(=O)c4ccc(F)cc4)cc3)sc2c1	-2.0	2.7	104.0*	1.3
Cc1ccc(C(=O)CSc2nc3ccccc3c(=O)[nH]2)cc1	-1.0	-2.0	-2.0	-0.2
Cc1cccc(OCc2nnc(SC(C)C(=O)Nc3ccc(N4CCOCC4)cc3)o2)c1 (stereo not drawn)	-0.4	0.9	/	-4.2
COc1ccc(N2CCN(C(C)C(=O)N3CCc4ccccc43)CC2)cc1 (stereo not drawn)	-0.3	1.1	/	5.3
CC1(C)CC(=O)C2=C(C1)N=C1c3ccccc3C(=O)C1C2c1ccc(Cl)cc1 (stereo not drawn)	-0.4	19.9	-8.3	4.9
Cc1nc(Nc2ccccc2)sc1-c1ccccc1	-8.1	6.6	70.4*	0.1
Cc1cc(S(=O)(=O)NCC(c2ccccc2)c2ccccc2)ccc1-n1cnnn1	1.8	-1.1	70.1*	-4.5
COc1cc(C(O)C(=O)O)ccc1O (stereo not drawn)	0.0	-0.8	-9.7	-6.1
CCS(=O)(=O)N1CCC(C(=O)Nc2cccc(C(C)=O)c2)CC1	-0.2	2.2	73.1*	0.4
N#C/C(=C\c1cccc([N+](=O)[O-])c1)C(=O)NCc1cccnc1	-0.7	-1.4	-21.1	-1.2
CC(=O)Nc1ccc(S(=O)(=O)N(C)CC(=O)N/N=C/c2cccc(O)c2)cc1	-0.5	-0.7	-22.6	-1.1
CC(C)CC(=O)CN1C(=O)C2(OCCO2)c2ccccc21	-0.2	-1.5	74.5*	-1.1
SMILES	A1 inh	CHOP UPR activ	CHOP inhibitor	UPR XBP1 act
Cc1cccc(N(C(=O)c2nsc(Cl)c2Cl)C(C(=O)NC2CCCC2)c2ccc(O)cc2)c1C (stereo not drawn)	1.9	-1.6	25.2	0.7
COc1ccccc1C(=O)Oc1ccc(C(C)(C)C)cc1	0.2	3.6	74.9*	0.0
CCCC(=O)CN1C(=O)C2(OCCO2)c2ccccc21	1.4	0.7	30.2	-2.2
CC(=O)N1CCN(c2ccc(NC(=O)c3ccccc3)cc2)CC1	-0.1	5.7	/	-1.2
CC1CC(=O)Nc2ccccc2N1C(=O)CN1CCN(c2ccccc2)CC1 (stereo not drawn)	0.7	0.5	80.1*	1.6
O=[N+]([O-])c1ccc(/C=N/n2cnc3ccccc32)s1	-0.3	15.6	83.2*	6.2
C=CCn1c(SCC(=O)NCCO)nc2sc(C)c(C)c2c1=O	0.5	2.5	-5.4	1.0
CC(C(=O)NC1=NCCS1)N1C(=O)C2CC=CCC2C1=O (stereo not drawn)	-0.6	2.2	82.6*	1.7
CCCCc1c(C)c(C#N)c2nc3ccccc3n2c1Cl	/	/	106.3*	/
CCCN(CCC)S(=O)(=O)c1ccc(C(=O)Nc2nnc(-c3cc(OC)cc(OC)c3)o2)cc1	0.6	10.7	85.4*	4.9
